Data set [1] can be described thus: Caco-2 cell permeability assay. The conditions noted are these: human. A general note: Caco-2 monolayers are a common model of the intestinal barrier.
The nature of data set [2]: Pharmacokinetic study in rats. As to conditions: Sprague-Dawley, rat, plasma; for AUC: mean ± SD, n = 3. It is filed as in vivo.
A short description of data set [3]: Metabolic stability in mouse liver microsomes. It is filed as in vitro ADME. The conditions noted are these: pH 7.4. Put shortly:
(§1)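 Liver microsomes were incubated in PBS pH 7.4 at 37 °C with test compound at 1 μmol/L final (1.5 μmol/L in the microsome pre-mix, 0.75 mg/mL microsomes). The reaction was started with NADPH (6 mmol/L stock). Samples at 0, 5, 15, 30 and 45 min were quenched with acetonitrile containing internal standard, vortexed, centrifuged and analysed by LC–MS/MS. Results were expressed as % parent remaining, giving t1/2.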
In general terms: Liver microsomes are vesicles of endoplasmic reticulum, rich in cytochrome P450 enzymes.

Data set [4] relates to A431 human tumor xenografts. The data set can be described thus: A431 human tumor xenograft study in nude mice. The format is in vivo. As to conditions: A431 xenograft tumor tissue protein, Western blot. Put shortly: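 Athymic BALB/c nude mice, 4–6 weeks old, were implanted s.c. at one site with 1.5 × 10^7 A431 cells under anaesthesia. At 100–200 mm3, mice were randomised into four groups. Saline vehicle (0.1 mL/10 g) or test compound at 10 or 40 mg/kg was given i.g. daily for 27 days. Caliper tumour size and body weight were recorded every 2 days. Excised tumours were weighed, RIPA-extracted and Western blotted; mean ± SD, n = 3.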
(In general: Xenograft models place foreign cells or tissue in a host animal.)

Data set [5] in a line: Metabolic stability in monkey liver microsomes. It is filed as in vitro ADME. The conditions noted are these: pH 7.4. Put shortly: as §1
Data set [6] is described as follows: Metabolic stability in rat liver microsomes. As to conditions: pH 7.4. The format is in vitro ADME. Put shortly:
as §1

The nature of data set [7]: Metabolic stability in dog liver microsomes. The format is in vitro ADME. As to conditions: pH 7.4. Put shortly: as §1

What is called Papp A→B is how fast a substance crosses the layer from the apical side. A word on the Papp B→A: it is how fast a substance crosses the layer from the basolateral side. In general, efflux ratio refers to the permeability from basolateral to apical divided by that in the opposite direction, in the common usage. As to `COCCc1ccc(OCC(O)CNC(C)C)cc1` (stereo not shown) [Metoprolol], in data set [1], the apparent permeability from apical to basolateral (Papp A→B) at 90 min, 10 μmol/L worked out at 40.04 ± 0.05 ×10⁻⁶ cm/s; the basolateral-to-apical permeability (Papp B→A) at 90 min, 10 μmol/L is 30.92 ± 0.03 ×10⁻⁶ cm/s; the efflux ratio at 90 min, 10 μmol/L turned out to be 0.77.
Usually MRT inf stands for a mean duration of stay, worked out from the concentration-time curve. The AUC is concentration integrated over time. Broadly, the bioavailability is dose-corrected exposure relative to a reference, in per cent. For orientation: Cmax means the peak of the concentration-time curve. The Tmax is the time from dosing to the highest level. Usually half-life stands for how long it takes for the measured level to halve. In turn, `COc1cc2ncnc(Nc3ccc(F)c(Cl)c3)c2cc1OCCCN1CCOCC1` [Gefitinib] yielded an MRT inf in data set [2] (iv, 10 mg/kg) of 272 ± 11.4 min. In addition, the AUC in data set [2] (iv, 10 mg/kg, AUCINF_plasma, i.v. 10 mg/kg) came out at 7800 ± 1460 ng·h/mL; in data set [2] (iv, 10 mg/kg, AUClast_plasma, i.v. 10 mg/kg), 7720 ± 1430 ng·h/mL; in data set [2] (po, 40 mg/kg, AUCINF_plasma, p.o. 40 mg/kg) it was 20800 ng·h/mL; in data set [2] (po, 40 mg/kg, AUClast_plasma, p.o. 40 mg/kg), 20500 ng·h/mL. The compound also came in with a bioavailability in data set [2] (oral, 40 mg/kg) of 66.5 ± 22.8%. The peak level in data set [2] (po, 40 mg/kg) (Cmax) was 1480 ± 395 ng/mL. Further, the Tmax in data set [2] (po, 40 mg/kg) was determined as 260 ± 173 min. In addition, the half-life in data set [2] (po, 40 mg/kg) is 231 ± 21 min. The compound further showed an apparent permeability from apical to basolateral (Papp A→B) at 90 min, 10 μmol/L in data set [1] of 8.37 ± 0.01 ×10⁻⁶ cm/s. In data set [1], this compound came in with a Papp B→A at 90 min, 10 μmol/L of 15.52 ± 0.02 ×10⁻⁶ cm/s. Also, the half-life at 1 μmol/L in data set [3] amounted to 8.38 min; in data set [5], 4.66 min; in data set [6] it was 21.2 min; in data set [7], 34.5 min. Moreover, the “p-EGFR and p-AKT in tumor extracts” value in data set [4] was “clearly inhibited”.
`CC[C@H]1OC(=O)[C@H](C)[C@@H](O[C@H]2C[C@@](C)(OC)[C@@H](O)[C@H](C)O2)[C@H](C)[C@@H](O[C@@H]2O[C@H](C)C[C@H](N(C)C)[C@H]2O)[C@](C)(O)C[C@@H](C)C(=O)[C@H](C)[C@@H](O)[C@]1(C)O` [Erythromycin]: in data set [1], the apical-to-basolateral permeability (Papp A→B) at 90 min, 10 μmol/L stood at 0.09 ± 0.03 ×10⁻⁶ cm/s; the apparent permeability from basolateral to apical (Papp B→A) at 90 min, 10 μmol/L amounted to 22.18 ± 0.02 ×10⁻⁶ cm/s; the efflux ratio at 90 min, 10 μmol/L came to 240.

Source of the values: PMC6900553 (Acta Pharmaceutica Sinica. B, 2019).
